Measured values from ChEMBL document CHEMBL2046403, “Biochemical and pharmacological evaluation of 4-hydroxychromen-2-ones bearing polar C-3 substituents as anticoagulants” (Eur J Med Chem, 2012).

Experiments:
Plasma [1] = experiment: Anticoagulant activity in human plasma assessed as prothrombin time at 1 mg/ml; format: functional
Summary of the method: (§1)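 Frozen human plasma (blood type A+) was used. Compounds were prepared at 1 mg/mL in a vehicle of 96% EtOH, 0.9% NaCl, 20% glycerol and phosphate buffer pH 7. Prothrombin time was measured by Quick method and reported in seconds and as INR, with SD from at least three measurements.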

Plasma [2] = experiment: Anticoagulant activity in Wistar albino rat plasma assessed as prothrombin time at 0.1 mg/kg, ip; format: functional; details: route intraperitoneal
Summary of the method: (§2)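 Adult Wistar rats (2.5 months, 220–250 g), three per compound and control, were given a single i.p. dose of 0.1 or 0.5 mg/kg in ethanol solution and sacrificed 24 h later. […] Plasma prothrombin time was measured by Quick method and reported in seconds and as INR, from at least three measurements.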

Plasma [3] = experiment: Anticoagulant activity in Wistar albino rat plasma assessed as prothrombin time at 0.5 mg/kg, ip; format: functional; details: route intraperitoneal
Summary of the method: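 Adult Wistar rats (2.5 months, 220–250 g), three per compound and control, were given a single i.p. dose of 0.1 or 0.5 mg/kg in ethanol solution and sacrificed 24 h later. Plasma prothrombin time was measured by Quick method and reported in seconds and as INR, from at least three measurements.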

Plasma [4] = experiment: Anticoagulant activity in Wistar albino rat plasma assessed as fibrinogen level; format: functional
Summary of the method: (§3)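 Adult albino Wistar rats (2.5 months old, 220–250 g), three per compound and control. […] Fibrin time and fibrinogen were determined on plasma. Fibrinogen was quantified by biuret method at 540 nm. At least three measurements, reported with standard deviation.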

Plasma [5] = experiment: Anticoagulant activity in Wistar albino rat plasma assessed as fibrin time; format: functional; summary of the method: as §3
Plasma [6] = experiment: Anticoagulant activity in Wistar albino rat plasma assessed as prothrombin time at 0.5 mg/kg/day, ip administered for 5 days measured after second dose; format: functional; details: route intraperitoneal
Summary of the method: (§4)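 Wistar rats, three per group, were dosed i.p. at 0.5 mg/kg per day over five days in ethanol solution and sacrificed on day six. Plasma prothrombin time was measured by Quick method after the second 0.5 mg/kg administration, reported in seconds and INR. Where animals were dosed more than once, PTs were averaged.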

Rattus norvegicus [7] = experiment: Hepatotoxicity in Wistar albino rat assessed as change in serum bilirubin level at 0.5 mg/kg, ip measured after 24 hrs; format: toxicity, organism-based; parameters: dose 0.5 mg/kg, route intraperitoneal; details: in vivo
Rattus norvegicus [8] = experiment: Hepatotoxicity in Wistar albino rat assessed as change in serum AST level at 0.5 mg/kg, ip measured after 24 hrs; format: toxicity, organism-based; parameters: dose 0.5 mg/kg, route intraperitoneal; details: in vivo
Rattus norvegicus [9] = experiment: Hepatotoxicity in Wistar albino rat assessed as change in serum ALT level at 0.5 mg/kg, ip measured after 24 hrs; format: toxicity, organism-based; parameters: dose 0.5 mg/kg, route intraperitoneal; details: in vivo
Rattus norvegicus [10] = experiment: Hepatotoxicity in Wistar albino rat assessed as change in serum ALP level at 0.5 mg/kg, ip measured after 24 hrs; format: toxicity, organism-based; parameters: dose 0.5 mg/kg, route intraperitoneal; details: in vivo
Rattus norvegicus [11] = experiment: Hepatotoxicity in Wistar albino rat assessed as change in serum gamma-GT level at 0.5 mg/kg, ip measured after 24 hrs; format: toxicity, organism-based; parameters: dose 0.5 mg/kg, route intraperitoneal; details: in vivo
Rattus norvegicus [12] = experiment: Hepatotoxicity in Wistar albino rat assessed as change in serum iron level at 0.5 mg/kg, ip measured after 24 hrs; format: toxicity, organism-based; parameters: dose 0.5 mg/kg, route intraperitoneal; details: in vivo
Rattus norvegicus [13] = experiment: Hepatotoxicity in Wistar albino rat assessed as change in serum protein level at 0.5 mg/kg, ip measured after 24 hrs; format: toxicity, organism-based; parameters: dose 0.5 mg/kg, route intraperitoneal; details: in vivo
Rattus norvegicus [14] = experiment: Hepatotoxicity in Wistar albino rat assessed as change in serum albumin level at 0.5 mg/kg, ip measured after 24 hrs; format: toxicity, organism-based; parameters: dose 0.5 mg/kg, route intraperitoneal; details: in vivo
Rattus norvegicus [15] = experiment: Hepatotoxicity in Wistar albino rat assessed as change in serum gamma-GT level at 0.5 mg/kg, ip administered for 5 days measured after second compound dose; format: toxicity, organism-based; parameters: dose 0.5 mg/kg, route intraperitoneal; details: in vivo, 120 h
Rattus norvegicus [16] = experiment: Hepatotoxicity in Wistar albino rat assessed as change in serum iron level at 0.5 mg/kg/day, ip administered for 5 days measured after second compound dose; format: toxicity, organism-based; parameters: route intraperitoneal; details: in vivo, 120 h
Plasma [17] = experiment: Anticoagulant activity in Wistar albino rat plasma assessed as prothrombin time at 0.5 mg/kg, ip relative to untreated control; format: functional; details: route intraperitoneal
Summary of the method: (§5)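 Rats (Wistar, 220–250 g, n=3 per group) were dosed i.p. with 0.5 mg/kg compound in ethanol solution. Prothrombin time was measured in plasma by Quick method and expressed as fold of the matching control value. […] Groups were compared by one-way ANOVA with Dunnett T3 or Bonferroni post-hoc tests.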

Plasma [18] = experiment: Anticoagulant activity in Wistar albino rat plasma assessed as prothrombin time at 0.5 mg/kg, ip relative to warfarin; format: functional; details: route intraperitoneal; summary of the method: as §5
Rattus norvegicus [19] = experiment: Hepatotoxicity in Wistar albino rat assessed as change in serum AST level at 0.5 mg/kg, ip measured after 24 hrs relative to untreated control; format: toxicity, organism-based; parameters: dose 0.5 mg/kg, route intraperitoneal; details: in vivo
Summary of the method: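 Serum AST was measured 24 h after a single 0.5 mg/kg i.p. dose (ethanol solution) in Wistar rats, three per group, by IFCC UV kinetic method at 340 nm. Activity was expressed as fold of the negative (96% ethanol) control, and compared by one-way ANOVA with post-hoc tests.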

Plasma [20] = experiment: Anticoagulant activity in Wistar albino rat plasma assessed as fibrinogen level at 0.5 mg/kg/day, ip administered for 5 days; format: functional; details: route intraperitoneal
Summary of the method: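 Wistar rats (220–250 g), three per group, got one i.p. dose of 0.5 mg/kg per day for five days and were sacrificed on day six. […] Plasma fibrinogen was measured by biuret method at 540 nm.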

Rattus norvegicus [21] = experiment: Anticoagulant activity in Wistar rats in vivo assessed as prothrombin time
Rattus norvegicus [22] = experiment: Drug metabolism in Wistar albino rat assessed as 7-hydroxycoumarin level in urine at 1 mg/kg, ip measured after 72 hrs by GC/MS analysis; details: in vivo
Rattus norvegicus [23] = experiment: Drug metabolism in Wistar albino rat assessed as coumarin-7-glucuronide level in urine at 1 mg/kg, ip measured after 72 hrs by GC/MS analysis; details: in vivo
Rattus norvegicus [24] = experiment: Hepatotoxicity in Wistar albino rat assessed as change in serum AST level at 0.5 mg/kg/day, ip administered for 5 days measured after second compound dose; details: in vivo, 120 h
Rattus norvegicus [25] = experiment: Hepatotoxicity in Wistar albino rat assessed as change in serum ALT level at 0.5 mg/kg/day, ip administered for 5 days measured after second compound dose; details: in vivo, 120 h
Plasma [26] = experiment: Anticoagulant activity in human plasma assessed as international normalized ratio at 1 mg/ml; format: functional; summary of the method: as §1
Plasma [27] = experiment: Anticoagulant activity in Wistar albino rat plasma assessed as international normalized ratio at 0.1 mg/kg, ip; format: functional; details: route intraperitoneal; summary of the method: as §2
Plasma [28] = experiment: Anticoagulant activity in Wistar albino rat plasma assessed as international normalized ratio at 0.5 mg/kg, ip; format: functional; details: route intraperitoneal; summary of the method: as §2
Plasma [29] = experiment: Anticoagulant activity in Wistar albino rat plasma assessed as international normalized ratio at 0.5 mg/kg/day, ip administered for 5 days measured after second dose; format: functional; details: route intraperitoneal; summary of the method: as §4
[30] = target: VKORC1 (Rattus norvegicus); experiment: Inhibition of VKORC1
Rattus norvegicus [31] = experiment: Toxicity in Wistar albino rat assessed as lethal dose at 0.5 mg/kg/day, ip administered for 5 days; format: organism-based; parameters: route intraperitoneal; details: in vivo, 120 h

SMILES	PT (Plasma [1])	PT (Plasma [2])	PT (Plasma [3])	Activity (Plasma [4])	Time (Plasma [5])	PT (Plasma [6])	Activity (Rattus norvegicus [7])	Activity (Rattus norvegicus [8])	Activity (Rattus norvegicus [9])	Activity (Rattus norvegicus [10])	Activity (Rattus norvegicus [11])	Activity (Rattus norvegicus [12])	Activity (Rattus norvegicus [13])	Activity (Rattus norvegicus [14])	Activity (Rattus norvegicus [15])	Activity (Rattus norvegicus [16])	fold change (FC) (Rattus norvegicus [19])	Activity (Plasma [20])	IC50 (Rattus norvegicus [21])	Drug metabolism (Rattus norvegicus [22])	further results
O=c1oc2ccccc2c(O)c1-c1csc(Nc2cccc([N+](=O)[O-])c2)n1	24.4 s	9.6 s	14.4 s	0.6 g/L	>500 s	28.1 s	2.2 µmol/L	294.6 U/L	52.4 U/L	225 U/L	2.8 U/L	29.7 µmol/L	64.2 g/L	39.7 g/L	2.6 U/L	17.3 µmol/L	1.74	1.74 g/L	741 µM	Active	fold change (FC) (Plasma [17]): 1.48; fold change (FC) (Plasma [18]): 1.18; Drug metabolism (Rattus norvegicus [23]): Active; AST (Rattus norvegicus [24]): 210.7 U/L; ALT (Rattus norvegicus [25]): 65.1 U/L
O=c1oc2ccccc2c(O)c1-c1csc(Nc2ccc(S(=O)(=O)O)cc2)n1	26.5 s	10.4 s	12.4 s	–	>500 s	28.6 s	1.6 µmol/L	269.7 U/L	58.4 U/L	164 U/L	2.4 U/L	19.3 µmol/L	64.9 g/L	40.8 g/L	2.2 U/L	19 µmol/L	1.59	0.9 g/L	141 µM	Active	fold change (FC) (Plasma [17]): 1.27; fold change (FC) (Plasma [18]): 1.18; Ratio (Plasma [26]): 2.6; Ratio (Plasma [27]): 0.82; Ratio (Plasma [28]): 0.84; Ratio (Plasma [29]): 1.38; Ki [30]: 44.8 µM; Drug metabolism (Rattus norvegicus [23]): Active; AST (Rattus norvegicus [24]): 207.5 U/L; ALT (Rattus norvegicus [25]): 63 U/L
CCOC(=O)C(C(=O)OCC)=C(C)c1c(O)c2ccccc2oc1=O	23 s	10.3 s	10.5 s	5.1 g/L	51.3 s	30 s	2 µmol/L	238.3 U/L	71.8 U/L	513 U/L	3.1 U/L	28.4 µmol/L	67.2 g/L	35.2 g/L	2.3 U/L	17.7 µmol/L	1.41	1.6 g/L	141 µM	Active	fold change (FC) (Plasma [17]): 1.08; Activity (Plasma [18]): 86.06%; Ratio (Plasma [26]): 1.99; Ratio (Plasma [27]): 0.13; Ratio (Plasma [28]): 0.13; Ratio (Plasma [29]): 0.13; Ki [30]: 68.9 µM; Drug metabolism (Rattus norvegicus [23]): Active; AST (Rattus norvegicus [24]): 209.9 U/L; ALT (Rattus norvegicus [25]): 55.5 U/L
Cc1cccc(Nc2nc(-c3c(O)c4ccccc4oc3=O)cs2)c1	25 s	9.6 s	9.7 s	2 g/L	27.6 s	28.1 s	1.8 µmol/L	284.6 U/L	67.3 U/L	172 U/L	2.2 U/L	28.4 µmol/L	66.2 g/L	41.9 g/L	3 U/L	17.3 µmol/L	1.68	1.2 g/L	69.2 µM	Active	Activity (Plasma [18]): 79.51%; Drug metabolism (Rattus norvegicus [23]): Active; AST (Rattus norvegicus [24]): 175.5 U/L; ALT (Rattus norvegicus [25]): 62.4 U/L
CC(=O)CC(c1ccccc1)c1c(O)c2ccccc2oc1=O (stereo unspecified) [WARFARIN]	18.5 s	10.3 s	–	1.9 g/L	33.4 s	–	1.3 µmol/L	277.3 U/L	51.5 U/L	170 U/L	3.4 U/L	22.3 µmol/L	59.4 g/L	34.5 g/L	–	–	–	–	–	–	Activity (Rattus norvegicus [31]): Toxic
